The values below come from ChEMBL document CHEMBL1938288, “Discovery, synthesis, and pharmacological evaluation of spiropiperidine hydroxamic acid based derivatives as structurally novel histone deacetylase (HDAC) inhibitors” (J Med Chem, 2011).

One series deals with K562. In words: Antiproliferative activity against human K562 cells after 72 hrs by CellTiter-Glo luminescent cell viability assay. The conditions noted are these: K562, 72 h. It is filed as functional, cell-based. The gist of the method: (§1)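 Cells in exponential growth exposed to a range of inhibitor concentrations for 72 h. CellTiter-Glo reagent added, mixed 2 min to lyse cells, luminescence read 10 min later. IC50 derived from the concentration–response. Replicates n ≥ 2, mean shown.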
(ATP-based viability assays read luminescence as a measure of living cells.)

Another series relates to A549. Nature of the series: Antiproliferative activity against human A549 cells after 72 hrs by CellTiter-Glo luminescent cell viability assay. In kind it is functional, cell-based. The conditions noted are these: A549, 72 h. A digest of the protocol:
as §1

The next series concerns HCT-116. In words: Antiproliferative activity against human HCT116 cells after 72 hrs by CellTiter-Glo luminescent cell viability assay. In kind it is functional, cell-based. The settings on record: HCT-116, 72 h. A digest of the protocol:
as §1

For a further series, the target named is Histone deacetylase. In words: Inhibition of human HDAC in HeLa cell nuclear extracts using KI-104 Fluor de Lys as substrate by fluorescence assay. In kind it is protein assay. A digest of the protocol: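 HDAC activity from partially purified HeLa nuclear extracts, using a fluorogenic acetylated histone peptide (Fluor de Lys) as substrate. Replicates n ≥ 2, mean values reported.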

Series [1] can be described thus: Oral bioavailability in mouse. The conditions noted are these: in vivo. In kind it is ADME, organism-based.
Series [2] is described as follows: Clearance in mouse. In kind it is ADME, organism-based. The conditions noted are these: in vivo.

The IC50 is the concentration needed to halve the response being measured. Read a low IC50 as higher potency. `CC(=O)N1CCC2(CC1)CC(=O)c1cc(C(=O)NO)ccc1O2`: the IC50 with K562, in the series with A549, with HCT-116 and at Histone deacetylase was over 50 µM throughout.

As to `CCOC(=O)N1CCC2(CC1)CC(=O)c1cc(/C=C/C(=O)NO)ccc1O2`, the IC50 in the series with K562 worked out at 2.08 µM; with A549, 5.27 µM; in the series with HCT-116 it was 2.14 µM; against Histone deacetylase, 0.14 µM.

As for `O=C(/C=C/c1ccc2c(c1)OC1(CCN(Cc3ccccc3)CC1)CC2=O)NO`, the IC50 with K562 was 8.94 µM; in the series on A549, 12.2 µM; with HCT-116 it was 8.41 µM; on Histone deacetylase, 2.173 µM.

On to `CC(=O)N1CCC2(CC1)CC(=O)c1cc(/C=C/C(=O)NO)ccc1O2`, for which the IC50 in the series with K562 came out at 9.37 µM; in the series with A549, 26.2 µM; in the series on HCT-116, 5.66 µM; against Histone deacetylase, 0.641 µM.

Turning to `O=C(/C=C/c1ccc2c(c1)C(=O)C1(CCNCC1)O2)NO`, the IC50 in the series on K562 is 1.69 µM; with A549, 1.09 µM; in the series on HCT-116 it was 0.832 µM; against Histone deacetylase, 0.221 µM.

Usually bioavailability stands for the share of a dose that reaches the circulation, judged against a reference dose that is usually intravenous. What is called clearance is the volume of plasma or blood freed of the substance per unit of time. `Cc1[nH]c2ccccc2c1CCNCc1ccc(/C=C/C(=O)NO)cc1` [PANOBINOSTAT] gave a bioavailability in series [1] of under 10%. This molecule also yielded a clearance in series [2] of 305 mL/min/kg.

Consider `CCOC(=O)N1CCC2(CC1)Oc1ccc(/C=C/C(=O)NO)cc1C2=O`, for which the IC50 in the series with K562 amounted to 2.61 µM; with A549 it was 20.2 µM; in the series with HCT-116 it was 11.8 µM; on Histone deacetylase, 2.99 µM.

Take `O=C(NO)c1ccc2c(c1)C(=O)CC1(CCN(Cc3ccccc3)CC1)O2`: the IC50 in the series with K562 was determined as 16 µM; in the series with A549 it was 22 µM; in the series on HCT-116, 15 µM; against Histone deacetylase, 24 µM.

Regarding `CN1CCC2(CC1)Oc1ccc(/C=C/C(=O)NO)cc1C2=O`, the half-maximal inhibitory concentration (IC50) with K562 amounted to 0.397 µM; in the series on A549, 1.07 µM; in the series with HCT-116, 0.337 µM; on Histone deacetylase, 0.538 µM.

As to `O=C(/C=C/c1ccc2c(c1)C(=O)C1(CCN(Cc3ccccc3)CC1)O2)NO`, the IC50 was found to be 4.11 µM in the series with K562, 5.94 µM in the series with A549, 3.1 µM in the series on HCT-116 and 0.932 µM against Histone deacetylase.

Take `O=C(NO)c1ccc2c(c1)C(=O)CC1(CCN(C(=O)c3ccccc3)CC1)O2`: the IC50 was over 50 µM with K562, over 50 µM in the series on A549, over 50 µM with HCT-116 and 29 µM on Histone deacetylase.

For `O=C(/C=C/c1ccc2c(c1)C(=O)CC1(CCN(C(=O)c3ccccc3)CC1)O2)NO`, the IC50 in the series on K562 worked out at 1.65 µM; with A549, 5.52 µM; in the series on HCT-116 it was 2.2 µM; against Histone deacetylase it was 0.316 µM.

Take `CC(=O)N1CCC2(CC1)Oc1ccc(/C=C/C(=O)NO)cc1C2=O`: the IC50 in the series on K562, with A549, in the series on HCT-116 and against Histone deacetylase was over 50 µM throughout.

With `CN1CCC2(CC1)CC(=O)c1ccc(/C=C/C(=O)NO)cc1O2`, the IC50 in the series with K562 came to 4.5 µM; with A549 it was 3.76 µM; with HCT-116 it was 5.72 µM; at Histone deacetylase, 5.84 µM.

Turning to `O=C(/C=C/c1ccc2c(c1)OC1(CCNCC1)CC2=O)NO`, the IC50 in the series on K562 is over 50 µM; with A549, 24.8 µM; in the series on HCT-116, 35.5 µM; against Histone deacetylase, 1.41 µM.

For `CC(=O)N1CCC2(CC1)CC(=O)c1ccc(/C=C/C(=O)NO)cc1O2`, the IC50 in the series with K562 came to 6.08 µM; with A549, 11.3 µM; in the series with HCT-116, 36 µM; at Histone deacetylase it was 1.04 µM.

For `CN1CCC2(CC1)CC(=O)c1cc(C(=O)NO)ccc1O2`, the IC50 with K562, in the series with A549, in the series on HCT-116 and against Histone deacetylase was over 50 µM throughout.

Take `O=C(/C=C/c1ccc2c(c1)C(=O)CC1(CCNCC1)O2)NO`: the IC50 with K562 stood at 5.77 µM; with A549, 2.72 µM; with HCT-116, 1.59 µM; against Histone deacetylase it was 0.082 µM.

`O=C(/C=C/c1ccc2c(c1)CCC1(CCN(Cc3ccccc3)CC1)O2)NO`: the IC50 in the series on K562 is 38.6 µM; in the series on A549 it was at least 50 µM; in the series on HCT-116, 28.2 µM; on Histone deacetylase, 9.02 µM.

On to `CCOC(=O)N1CCC2(CC1)CC(=O)c1ccc(/C=C/C(=O)NO)cc1O2`, for which the IC50 is 2.19 µM with K562, 2.78 µM in the series on A549, 3.03 µM in the series with HCT-116 and 0.408 µM against Histone deacetylase.

In series [1], `O=C(/C=C/c1cccc(S(=O)(=O)Nc2ccccc2)c1)NO` [BELINOSTAT] came in with a bioavailability of under 10%. Also, in series [2], the clearance amounted to 193 mL/min/kg.

As for `O=C(/C=C/c1ccc2c(c1)OC1(CCN(C(=O)c3ccccc3)CC1)CC2=O)NO`, the IC50 was determined as 3.19 µM in the series with K562, 8.78 µM in the series with A549, 4.92 µM in the series with HCT-116 and 0.366 µM on Histone deacetylase.

Turning to `O=C(CCCCCCC(=O)Nc1ccccc1)NO` [VORINOSTAT], in series [1], the bioavailability was under 10%.

As to `CC(=O)NC1CC2(CCN(Cc3ccccc3)CC2)Oc2ccc(/C=C/C(=O)NO)cc21` (stereo not given), the IC50 in the series on K562 was over 50 µM; with A549, over 50 µM; in the series on HCT-116 it was 32.8 µM; on Histone deacetylase it was 5.15 µM.

For `CN1CCC2(CC1)CC(=O)c1cc(/C=C/C(=O)NO)ccc1O2`, the IC50 in the series with K562 came out at 0.806 µM; in the series on A549, 1.04 µM; in the series on HCT-116, 0.266 µM; on Histone deacetylase, 0.288 µM.

For the molecule `O=C(/C=C/c1ccc2c(c1)C(O)CC1(CCN(Cc3ccccc3)CC1)O2)NO` (stereo not given), the IC50 in the series on K562 was found to be 2.95 µM; in the series on A549, 5.25 µM; in the series with HCT-116 it was 2.33 µM; against Histone deacetylase it was 1.21 µM.

For the molecule `O=C(/C=C/c1ccc2c(c1)C(=O)C1(CCN(C(=O)c3ccccc3)CC1)O2)NO`, the IC50 in the series with K562 worked out at 7.43 µM; in the series on A549, 22.1 µM; in the series with HCT-116 it was 12.3 µM; against Histone deacetylase, 2.55 µM.

As for `O=C(/C=C/c1ccc2c(c1)C=CC1(CCN(Cc3ccccc3)CC1)O2)NO`, the IC50 worked out at 3.27 µM in the series with K562, 4.7 µM in the series on A549, 3.51 µM in the series with HCT-116 and 1.19 µM against Histone deacetylase.
